Activity calls are given as the source filed them. The rule behind the calls is not given here.
Legend:
SiHa [1] = assay: Cytotoxicity against human SiHa cells under oxic condition assessed as inhibition of cell proliferation after 4 hrs; type: functional, cell-based
Outline: (§1)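 Log-phase monolayers were exposed to drug for 4 h, aerobic (20% O2) for line 5 and anoxic (<20 ppm O2) for line 4. Cell density was read by sulforhodamine B staining 5 days later. IC50 was interpolated as the concentration reducing density to 50% of same-plate controls; mean ± SEM of 3–9 experiments.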

HT-29 [2] = assay: Cytotoxicity against human HT-29 cells under oxic condition assessed as inhibition of cell proliferation after 4 hrs by SRB method; type: functional, cell-based; conditions: HT-29, 4 h
Outline: (§2)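 Log-phase monolayers were exposed 4 h under 20% O₂ or anoxia (<20 ppm O₂), then stained with sulforhodamine B 5 days later. IC50, interpolated as the concentration reducing cell density to 50% of same-plate controls, is given as mean of 3−9 experiments. HCR = IC50(oxic)/IC50(hypoxic), taken as the mean of intraexperiment ratios from 3−6 experiments.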

HT-29 [3] = assay: Ratio of C10 for human HT-29 cells under oxic condition to C10 for human HT-29 cells under hypoxic condition by clonogenic assay; type: functional
Outline: (§3)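 Cells were exposed to drug in duplicate for 4 h at 37 °C, either aerobic (95% air, 5% CO₂) or in an anaerobic chamber (<0.001% O₂). Medium was αMEM + 10% FCS with added glucose (final 17 mmol/L) and 200 μmol/L 2′-deoxycytidine. Cells were then trypsinized and plated; colonies >50 cells were counted after 14 days (methylene blue). C10 = concentration giving 10% survival vs controls; HCR = C10(oxic)/C10(hypoxic).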

C-33-A = assay: Ratio of IC50 for human C33A cells under oxic condition to IC50 for human C33A cells under hypoxic condition; type: functional
Outline: (§4)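 Antiproliferative assay on the cell-line panel: 4 h drug exposure under 20% O₂ or anoxia (<20 ppm O₂), then sulforhodamine B staining after 5 days. HCR = IC50(oxic)/IC50(hypoxic), taken as the mean of intraexperiment ratios from 2−5 experiments.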

SiHa [4] = assay: Cytotoxicity against human SiHa cells under hypoxic condition assessed as inhibition of cell proliferation after 4 hrs; type: functional, cell-based; outline: as §1
HCT-116 = assay: Ratio of IC50 for human HCT116 cells under oxic condition to IC50 for human HCT116 cells under hypoxic condition; type: functional; outline: as §4
NCI-H460 [5] = assay: Ratio of IC50 for human H460 cells under oxic condition to IC50 for human H460 cells under hypoxic condition; type: functional; outline: as §4
[6] = Ratio of IC50 for human H1299 cells under oxic condition to IC50 for human H1299 cells under hypoxic condition; type: functional; outline: as §4
HT-29 [7] = assay: Ratio of IC50 for human HT-29 cells under oxic condition to IC50 for human HT-29 cells under hypoxic condition; type: functional; outline: as §2
SiHa [8] = assay: Antitumor activity against human SiHa cells xenografted in immunocompromized mouse assessed as number of colony forming cells per gram of tumor tissue at 13 umol/kg, iv tumor excised post 18 hrs followed by culturing for 14 days; type: functional
Outline: (§5)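 SiHa tumours grown subcutaneously in male mice from 10⁷ cultured cells; randomized at 8−10 mm mean diameter. Compound in phosphate-buffered saline with 4 equiv sodium bicarbonate, given via tail vein at the stated dose, alone or 5 min after 15 Gy whole-body cobalt-60 γ irradiation. Tumours excised 18 h after dosing, cells cultured 14 days for clonogens. Groups of 3 (drug alone) or 5 (radiation + drug).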

HT-29 [9] = assay: Cytotoxicity against human HT-29 cells under hypoxic condition after 4 hrs by clonogenic assay; type: functional, cell-based; outline: as §3
SiHa [10] = assay: Antitumor activity against human SiHa cells xenografted in immunocompromized gamma irradiated mouse assessed as number of colony forming cells per gram of tumor tissue at 13 umol/kg, iv tumor excised post 18 hrs followed by culturing for 14 days; type: functional; outline: as §5
A549 = assay: Ratio of IC50 for human A549 cells under oxic condition to IC50 for human A549 cells under hypoxic condition; type: functional; outline: as §4
SiHa [11] = assay: Antitumor activity against human SiHa cells xenografted in immunocompromized gamma irradiated mouse assessed as log cell kill at 13 umol/kg, iv tumor excised post 18 hrs followed by culturing for 14 days under hypoxic condition; type: functional
Outline: (§6)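 Male immunocompromised mice bearing subcutaneous tumours (10^7 cultured cells), randomized at 8–10 mm mean diameter. Compound in PBS with 4 equiv sodium bicarbonate given iv (tail vein), alone or 5 min after 15 Gy whole-body cobalt-60 γ-irradiation, which sterilizes oxygenated cells. Tumours excised 18 h after dosing and plated for clonogens for 14 days. n = 3 (vehicle or compound alone) or 5 (irradiated groups).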

HT-29 [12] = assay: Cytotoxicity against human HT-29 cells under oxic condition after 4 hrs by clonogenic assay; type: functional, cell-based; outline: as §3
HT-29 [13] = assay: Cytotoxicity against human HT-29 cells under hypoxic condition assessed as inhibition of cell proliferation after 4 hrs by SRB method; type: functional, cell-based; conditions: HT-29, 4 h; outline: as §2
SiHa [14] = assay: Cytotoxicity against human SiHa cells under hypoxic condition assessed as after 4 hrs by clonogenic assay; type: functional, cell-based; outline: as §3
SiHa [15] = assay: Cytotoxicity against human SiHa cells under oxic condition after 4 hrs by clonogenic assay; type: functional, cell-based; outline: as §3
SiHa [16] = assay: Antitumor activity against human SiHa cells xenografted in immunocompromized gamma irradiated mouse assessed as log cell kill at 42 umol/kg, iv tumor excised post 18 hrs followed by culturing for 14 days under hypoxic condition; type: functional; outline: as §6
NCI-H460 [17] = assay: Toxicity in human H460 cells xenografted immunocompromized mouse at 75 umol/kg, iv; conditions: in vivo
SiHa [18] = assay: Antitumor activity against human SiHa cells xenografted in immunocompromized mouse assessed as number of colony forming cells per gram of tumor tissue at 42 umol/kg, iv tumor excised post 18 hrs followed by culturing for 14 days; type: functional; outline: as §5
NCI-H460 [19] = assay: Antitumor activity against human H460 cells xenografted in immunocompromized gamma irradiated mouse under hypoxic condition assessed as log cell kill at 75 umol/kg, iv tumor excised post 18 hrs followed by culturing for 14 days; type: functional; outline: as §6
SiHa [20] = assay: Antitumor activity against human SiHa cells xenografted in immunocompromized gamma irradiated mouse assessed as number of colony forming cells per gram of tumor tissue at 42 umol/kg, iv tumor excised post 18 hrs followed by culturing for 14 days; type: functional; outline: as §5

Row | SMILES | IC50 (SiHa [1]) | IC50 (HT-29 [2]) | Ratio IC50 (C-33-A) | IC50 (SiHa [4]) | Ratio IC50 (HCT-116) | Ratio IC50 (NCI-H460 [5]) | Ratio IC50 [6] | Ratio IC50 (HT-29 [7]) | Ratio IC50 (A549) | IC50 (HT-29 [13]) | Activity (SiHa [14]) | Activity (SiHa [15]) | further results
1 | COc1ccc(/C=C/C(=O)N2CC(COS(=O)(=O)Cc3ccccc3)c3c2cc([N+](=O)[O-])c2cc(C(N)=O)ccc32)cc1 (stereo not given) | 2.1 µM | 7 µM | 184 | 0.046 µM | 403 | 104 | 644 | 40 | 34 | 0.17 µM | – | – | Ratio (HT-29 [3]): 4090; log10cfu (SiHa [8]): 6.87; Activity (HT-29 [9]): Active; log10cfu (SiHa [10]): 4.3; LCK (SiHa [11]): 1.16; Activity (HT-29 [12]): Active
2 | COc1cc2cc(C(=O)N3CC(COS(=O)(=O)Cc4ccccc4)c4c3cc([N+](=O)[O-])c3cc(C(N)=O)ccc43)[nH]c2c(OC)c1OC (stereo not given) | 0.99 µM | 9.2 µM | 76 | 0.18 µM | 13 | 32 | 86 | 1370 | 6.7 | 0.016 µM | Active | Active | –
3 | COc1cc2cc(C(=O)N3CC(COS(=O)(=O)Cc4ccccc4)c4c3cc([N+](=O)[O-])c3cc(S(N)(=O)=O)ccc43)[nH]c2c(OC)c1OC (stereo not given) | 13 µM | 35 µM | 177 | 0.18 µM | 193 | 0.67 | 226 | 1010 | 20 | 0.042 µM | – | – | –
4 | COc1cc2cc(C(=O)N3CC(COS(C)(=O)=O)c4c3cc([N+](=O)[O-])c3cc(S(=O)(=O)NCCOP(=O)(O)O)ccc43)[nH]c2c(OC)c1OC (stereo not given) | – | – | – | – | – | – | – | – | – | – | – | – | LCK (SiHa [16]): 0.6; Activity (NCI-H460 [17]): Non-toxic; log10cfu (SiHa [18]): 7.15; LCK (NCI-H460 [19]): 0.6; log10cfu (SiHa [20]): 4.38
5 | NC(=O)c1ccc2c3c(cc([N+](=O)[O-])c2c1)N(C(=O)c1cc2cc(OCCO)ccc2[nH]1)CC3COS(=O)(=O)Cc1ccccc1 (stereo not given) | 18.5 µM | 22 µM | 93 | 0.24 µM | 127 | >114 | 255 | 105 | 38 | 0.22 µM | Active | Active | –
